Results as given in article PMC7854954 (Clinical Pharmacology and Therapeutics, 2020).
Where two headings read alike, the source gives them in different places.

Assays:
[1] = Binding to patient plasma proteins; format: in vitro ADME; conditions: human, plasma of patients with cancer
[2] = Binding to brain tumor tissues; format: in vitro ADME; conditions: human, patient brain tumor tissue
[3] = In vitro metabolism in human liver microsomes; format: in vitro ADME; conditions: for K m / Vmax: HLM; for fuinc: HLM incubation; for microsomal CLint: human, pooled liver microsomes
[4] = In vitro metabolism in human intestinal microsomes; format: in vitro ADME; conditions: for fumic: HIM section, fraction unbound in microsomal incubation; for microsomal CLint: human, pooled intestinal microsomes
[5] = Passive transcellular permeability, parental MDCKII monolayers; format: in vitro ADME; conditions: dog, MDCK, pH 7.4
Summary of the method: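 Bidirectional transport (apical-to-basolateral and basolateral-to-apical) across parental MDCKII cell monolayers grown on transwell filters, with pH 7.4 in both apical and basolateral chambers. Apparent permeability is reported for each direction, along with the efflux ratio. Values are mean ± SD from at least three independent experiments, each run in duplicate.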

ABCB1 = ABCB1 (Homo sapiens, UniProt P08183); assay: Bidirectional permeability and efflux, MDCKII-ABCB1 monolayers; format: in vitro ADME; conditions: for CLABCB1,vitro: Blood-CSF barrier, Eq. 2; for Papp A→B at 1 h, 1 µM: human, MDCK-MDR1, pH 7.4
Chain of ABCB1 (P08183 whole entry): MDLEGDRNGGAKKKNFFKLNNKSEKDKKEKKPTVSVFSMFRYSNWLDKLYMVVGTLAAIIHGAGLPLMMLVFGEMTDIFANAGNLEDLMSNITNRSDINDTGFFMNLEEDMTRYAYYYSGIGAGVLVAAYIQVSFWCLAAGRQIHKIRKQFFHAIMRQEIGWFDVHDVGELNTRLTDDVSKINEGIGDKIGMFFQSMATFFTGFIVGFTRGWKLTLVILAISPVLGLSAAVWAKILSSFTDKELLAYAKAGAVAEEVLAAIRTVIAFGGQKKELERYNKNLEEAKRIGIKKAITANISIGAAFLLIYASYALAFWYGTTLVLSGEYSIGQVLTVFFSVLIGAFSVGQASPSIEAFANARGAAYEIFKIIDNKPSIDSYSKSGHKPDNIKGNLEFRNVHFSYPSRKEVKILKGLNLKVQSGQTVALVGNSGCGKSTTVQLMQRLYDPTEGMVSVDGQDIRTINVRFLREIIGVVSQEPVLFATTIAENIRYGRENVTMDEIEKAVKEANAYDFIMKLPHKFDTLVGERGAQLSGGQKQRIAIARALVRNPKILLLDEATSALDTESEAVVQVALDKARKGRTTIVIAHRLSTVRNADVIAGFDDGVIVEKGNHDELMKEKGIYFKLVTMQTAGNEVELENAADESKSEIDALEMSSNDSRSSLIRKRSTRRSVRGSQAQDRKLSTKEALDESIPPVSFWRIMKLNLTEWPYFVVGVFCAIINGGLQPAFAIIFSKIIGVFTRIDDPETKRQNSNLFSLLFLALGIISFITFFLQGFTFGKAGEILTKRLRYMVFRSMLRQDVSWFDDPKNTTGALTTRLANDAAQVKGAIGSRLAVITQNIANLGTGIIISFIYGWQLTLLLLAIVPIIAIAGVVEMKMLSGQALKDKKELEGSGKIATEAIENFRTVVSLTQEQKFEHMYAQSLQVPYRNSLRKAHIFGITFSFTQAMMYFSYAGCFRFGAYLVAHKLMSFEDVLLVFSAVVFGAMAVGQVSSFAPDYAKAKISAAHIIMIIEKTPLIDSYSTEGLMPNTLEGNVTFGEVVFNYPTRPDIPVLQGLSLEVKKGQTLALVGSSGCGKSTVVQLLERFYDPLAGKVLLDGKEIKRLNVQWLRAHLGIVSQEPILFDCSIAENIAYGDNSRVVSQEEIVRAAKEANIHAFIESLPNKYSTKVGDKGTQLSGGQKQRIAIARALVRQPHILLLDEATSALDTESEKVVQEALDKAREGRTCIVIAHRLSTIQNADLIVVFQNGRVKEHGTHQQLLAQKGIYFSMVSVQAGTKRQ

ABCG2 = target: T1, ABCG2 (Homo sapiens, UniProt Q9UNQ0); assay: Bidirectional permeability and efflux, MDCKII-ABCG2 monolayers; format: in vitro ADME; conditions: for Papp A→B at 1 h, 1 µM: pH 7.4
T1 sequence (Q9UNQ0 1-655): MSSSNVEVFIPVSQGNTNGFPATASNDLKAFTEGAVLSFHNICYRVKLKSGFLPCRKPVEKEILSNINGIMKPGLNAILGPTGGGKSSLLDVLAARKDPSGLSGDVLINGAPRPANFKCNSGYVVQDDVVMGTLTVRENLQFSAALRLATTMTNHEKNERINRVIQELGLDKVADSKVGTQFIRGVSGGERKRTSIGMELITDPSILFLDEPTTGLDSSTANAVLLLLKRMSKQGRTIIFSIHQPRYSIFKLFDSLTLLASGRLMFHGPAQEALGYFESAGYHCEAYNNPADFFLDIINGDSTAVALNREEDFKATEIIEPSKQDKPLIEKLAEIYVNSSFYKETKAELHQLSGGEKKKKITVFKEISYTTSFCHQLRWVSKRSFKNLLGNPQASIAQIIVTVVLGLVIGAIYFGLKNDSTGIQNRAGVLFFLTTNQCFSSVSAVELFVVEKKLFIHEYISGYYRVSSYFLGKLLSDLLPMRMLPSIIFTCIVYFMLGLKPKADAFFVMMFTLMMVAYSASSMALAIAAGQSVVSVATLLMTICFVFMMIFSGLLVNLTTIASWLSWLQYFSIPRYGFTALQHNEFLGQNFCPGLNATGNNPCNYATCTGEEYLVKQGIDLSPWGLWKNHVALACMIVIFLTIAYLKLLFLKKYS

[6] = Whole-body PBPK model drug-specific parameters; set-up: species or system human; conditions: Observed; for Ka: estimated from observed data
CDK4 = conditions: read-out: in vitro IC50 for inhibition of CDK4; cited from earlier work
CDK6 = conditions: read-out: in vitro IC50 for inhibition of CDK6; cited from earlier work
[7] = cited from earlier work; for observed CL/F / observed apparent volume of distribution (V/F): population pharmacokinetic analysis in patients with cancer
[8] = cited from earlier work; for observed unbound tumor concentration, median (range): patients with glioblastoma
[9] = rats; cited from earlier work
[10] = mice; cited from earlier work
glioblastoma = conditions: single‐agent treatment; cited from earlier work

Row | Structure (SMILES) | fraction unbound [1] | fraction unbound [2] | K m [3] [µM] | Vmax [3] [pmol/min/mg] | fuinc [3] | microsomal CLint [3] [µL/min/mg] | K m ([4]; HIM) [µM] | fumic [4] | microsomal CLint [4] [µL/min/mg] | Papp A→B at 1 h, 1 µM [5] [×10⁻⁶ cm/s] | CLABCB1,vitro (ABCB1) [µL/min/mg] | Papp A→B at 1 h, 1 µM (ABCB1) [×10⁻⁶ cm/s] | Papp A→B at 1 h, 1 µM (ABCG2) [×10⁻⁶ cm/s] | Lag time [6] [h] | Ka [6] | IC50 (CDK4) [nM] | IC50 (CDK6) [nM] | observed CL/F [7] [L/h] | observed apparent volume of distribution (V/F) [7] | brain penetration K p,uu [9] | further results
1 | CN(C)C(=O)c1cc2cnc(Nc3ccc(N4CCNCC4)cn3)nc2n1C1CCCC1 [Ribociclib, ribociclib] | 0.125 | 0.044 | 13.4 | 313.7 | […] | 23.4 | 28.8 | […] | […] | 7.17 ± 1.85 | […] | 1.77 ± 0.82 | […] | 0.5 | 0.8 | […] | 39 | – | – | – | observed apparent oral clearance (CL/F) ([7]; 900 mg q.d. for 5 days, glioblastoma patients): […]; observed median CSF K p,uu ([8]; 12 patients with glioblastoma, 900 mg q.d. for 5 days): 1.8; observed unbound tumor concentration, median (range) ([8]; enhancing tumor regions): […]; observed unbound tumor concentration, median (range) ([8]; non‐enhancing tumor regions): […]
2 | CC(=O)c1c(C)c2cnc(Nc3ccc(N4CCNCC4)cn3)nc2n(C2CCCC2)c1=O [Palbociclib, palbociclib] | 0.126 | […] | 78.1 | – | […] | […] | 70.4 | […] | […] | […] | […] | […] | 7.73 ± 0.25 | […] | 0.367 | […] | […] | […] | 2,342 L | […] | brain penetration K p,uu [10]: […]
3 | COc1cc2ncnc(Nc3ccc(F)c(Cl)c3)c2cc1OCCCN1CCOCC1 [gefitinib] | – | – | – | – | – | – | – | – | – | – | – | – | – | – | – | – | – | – | – | – | efflux ratio at 1 h, 1 µM (ABCG2; with Ko143 1 µM in the top chamber): 8.86
4 | CCN1CCN(Cc2ccc(Nc3ncc(F)c(-c4cc(F)c5nc(C)n(C(C)C)c5c4)n3)nc2)CC1 [Abemaciclib, abemaciclib] | […] | […] | […] | […] | […] | 15.9 | […] | […] | 4.29 | 9.09 ± 2.21 | 800 | […] | 7.98 ± 0.42 | […] | 0.197 | […] | […] | […] | […] | […] | Vmax ([4]; HIM): 494.3 pmol/min/mg; observed CSF concentrations (range) ([8]; 10 patients, daily or twice daily oral 50–275 mg for 15 days): […]; observed mean CSF K p,uu ([8]; patients): 0.70; brain penetration K p,uu [10]: […]; patients with glioblastoma who achieved stable disease (glioblastoma): […]
